# ChEMBL document CHEMBL1121953, “Carbon-7 substituted actinomycin D analogues as improved antitumor agents: synthesis and DNA-binding and biological properties” (J Med Chem, 1982)
# *1 amine or outer side, *2 acyl side, *3 side chain or, on linkers, in order; H or OH if unused. Where a SMILES comes first, the peptide text is derived from it. Bridges are numbered along the chain shown (N, C = ends). Roman numbers before positions name the chains, in order. [ ]: non-standard residue; d: D form. Actinocin(9to1) = Cc1c2oc3c(C)ccc(C(=O)[*:1])c3nc-2c(C(=O)[*:2])c(N)c1=O; NMeV = CN[C@H](C(=O)O)C(C)C; Sar = CNCC(=O)O
# How the values were obtained:
# Homo sapiens = organism: Homo sapiens; assay: In vitro growth inhibitory activity against human lymphoblastic leukemia cells; format: functional; settings: read-out: ID50 (the source's name)
# Procedure, shortened: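 CCRF-CEM human lymphoblastic leukemia cells in log-phase growth; compounds dissolved in Me₂SO, final growth medium 1% Me₂SO.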
# P388 [1] = assay: Number of mice with P-388 lymphocytic leukemia cured( 0.031 mg/kg),ip; 0/7; format: functional, Mus musculus
# P388 [2] = assay: Number of mice with P-388 lymphocytic leukemia cured( 0.125 mg/kg),ip.; 1/7; format: functional, Mus musculus
# P388 [3] = assay: Number of mice with P-388 lymphocytic leukemia cured( 0.250 mg/kg),ip; 0/7; format: functional, Mus musculus; settings: dose 0.25 mg/kg
# P388 [4] = assay: Number of mice with P-388 lymphocytic leukemia cured.( 0.062 mg/kg),ip; 0/7; format: functional, Mus musculus
# P388 [5] = assay: Antitumor activity against P-388 lymphocytic leukemia in CDF1 hybrid male mice measured as percent increase in lifespan( 0.031 mg/kg),ip; format: functional; settings: Mus musculus
# Procedure, shortened: (§1)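 Male CDF1 mice (18-23 g) were inoculated ip with 10⁶ P-388 cells on day 0. Drug was given ip in 10% dimethyl sulfoxide-saline on days 1, 5 and 9. Test solutions were kept at 0-4 °C, protected from light, and checked periodically for stability and homogeneity by TLC and HPLC. Read-out was survival, median survival time, increase in life span and tumor-free cures per 7 animals.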
# P388 [6] = assay: Antitumor activity against P-388 lymphocytic leukemia in CDF1 hybrid male mice measured as percent increase in lifespan( 0.125 mg/kg),ip; format: functional; settings: Mus musculus; procedure, shortened: as §1
# P388 [7] = assay: Antitumor activity against P-388 lymphocytic leukemia in CDF1 hybrid male mice measured as percent increase in lifespan( 0.250 mg/kg),ip; format: functional; settings: Mus musculus; procedure, shortened: as §1
# P388 [8] = assay: Antitumor activity against P-388 lymphocytic leukemia in CDF1 hybrid male mice measured as percent increase in lifespan(0.062 mg/kg),ip; format: functional, Mus musculus; procedure, shortened: as §1
# P388 [9] = assay: Antitumor activity against P-388 lymphocytic leukemia in CDF1 hybrid male mice measured as median survival time (0.031 mg/kg),ip; format: functional, Mus musculus; procedure, shortened: as §1
# P388 [10] = assay: Antitumor activity against P-388 lymphocytic leukemia in CDF1 hybrid male mice measured as median survival time (0.062 mg/kg),ip; format: functional, Mus musculus; procedure, shortened: as §1
# P388 [11] = assay: Maximum tolerated dose was determined compared to 7-(2,3-Epoxypropoxy)-actinomycin D against P-388 leukemia in mice(3 days); format: functional, Mus musculus
# Procedure, shortened: (§2)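 Tumor-free male CDF1 mice (18-23 g) received a broad dose range ip in 10% dimethyl sulfoxide-saline, either on days 1, 5, 9 (three injections) or on 4 successive days (qd 1-4). Deaths were recorded over 21 days. MTD was the dose lethal to 10% (LD10), taken from a plot of log dose vs percent mortality. Average of two experiments.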
# P388 [12] = assay: Maximum tolerated dose was determined compared to 7-(2,3-Epoxypropoxy)-actinomycin D against P-388 leukemia in mice(4 days); format: functional, Mus musculus; procedure, shortened: as §2
# P388 [13] = assay: Antitumor activity against P-388 lymphocytic leukemia in CDF1 hybrid male mice measured as median survival time ( 0.375 mg/kg),ip; format: functional, Mus musculus; procedure, shortened: as §1
# P388 [14] = assay: Antitumor activity against P-388 lymphocytic leukemia in CDF1 hybrid male mice measured as median survival time (0.125 mg/kg),ip; format: functional, Mus musculus; procedure, shortened: as §1
# P388 [15] = assay: Antitumor activity against P-388 lymphocytic leukemia in CDF1 hybrid male mice measured as median survival time (0.25 mg/kg),ip; format: functional, Mus musculus; procedure, shortened: as §1
# P388 [16] = assay: Minimum effective dose was determined compared to 7-(2,3-Epoxypropoxy)-actinomycin D against P-388 leukemia in mice(3 days); format: functional, Mus musculus; parameters: unit: mg/kg
# Procedure, shortened: (§3)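 MED was the dose (mg/kg) giving a 40% increase in life span over control in mice bearing ip P-388 leukemia. Drug was given ip in 10% dimethyl sulfoxide-saline on a q4d 1, 5, 9 (three injections) or qd 1-4 (four injections) schedule.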
# P388 [17] = assay: Minimum effective dose was determined compared to 7-(2,3-Epoxypropoxy)-actinomycin D against P-388 leukemia in mice(4 days); format: functional, Mus musculus; procedure, shortened: as §3
# [18] = Therapeutic Index measured as the MTD/MED ratio compared to that of compound 3; settings: read-out: Therapeutic index
# Procedure, shortened: (§4)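 Therapeutic index is MTD/MED, with ip dosing in 10% dimethyl sulfoxide-saline on a qd 1-4 or q4d 1, 5, 9 schedule. MED is the dose giving a 40% increase in life span over control in P-388-bearing mice. MTD is the LD10 in tumor-free male CDF1 mice (18-23 g) over 21 days, read from a log dose vs. percent mortality plot and averaged over 2-3 experiments.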
# [19] = Therapeutic Index measured as the MTD/MED ratio compared to that of compound 4; settings: read-out: Therapeutic index; procedure, shortened: as §4
# [20] = In vitro growth inhibitory activity for effect on melting temperature of DNA was determined
# Procedure, shortened: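 DNA thermal denaturation; ΔTm = Tm of DNA-drug complex minus Tm of DNA. Drug 1.4×10⁻⁴ M, DNA (P) 1.4×10⁻³ M in 0.01 M phosphate buffer pH 7.0 with 5×10⁻³ M EDTA and 5% dimethyl sulfoxide.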
# P388 [21] = assay: Number of mice with P-388 lymphocytic leukemia cured( 0.15 mg/kg),ip.; 0/7; format: functional, Mus musculus; procedure, shortened: as §1
# P388 [22] = assay: Number of mice with P-388 lymphocytic leukemia cured( 0.3 mg/kg),ip; 2/7; format: functional, Mus musculus; procedure, shortened: as §1
# P388 [23] = assay: Number of mice with P-388 lymphocytic leukemia cured( 0.6 mg/kg),ip; 1/7; format: functional, Mus musculus; procedure, shortened: as §1
# P388 [24] = assay: Number of mice with P-388 lymphocytic leukemia cured( 1.2 mg/kg),ip; 0/7; format: functional, Mus musculus; procedure, shortened: as §1
# P388 [25] = assay: Number of mice with P-388 lymphocytic leukemia cured.( 1.8 mg/kg),ip; 0/7; format: functional, Mus musculus
# P388 [26] = assay: Antitumor activity against P-388 lymphocytic leukemia in CDF1 hybrid male mice measured as percent increase in lifespan( 1.2 mg/kg),ip; format: functional; settings: Mus musculus; procedure, shortened: as §1
# P388 [27] = assay: Antitumor activity against P-388 lymphocytic leukemia in CDF1 hybrid male mice measured as percent increase in lifespan( 1.8 mg/kg),ip; format: functional; settings: Mus musculus; procedure, shortened: as §1
# P388 [28] = assay: Antitumor activity against P-388 lymphocytic leukemia in CDF1 hybrid male mice measured as percent increase in lifespan(0.15 mg/kg),ip; format: functional, Mus musculus; procedure, shortened: as §1
# P388 [29] = assay: Antitumor activity against P-388 lymphocytic leukemia in CDF1 hybrid male mice measured as percent increase in lifespan(0.3 mg/kg),ip; format: functional, Mus musculus; procedure, shortened: as §1
# P388 [30] = assay: Antitumor activity against P-388 lymphocytic leukemia in CDF1 hybrid male mice measured as percent increase in lifespan(0.6 mg/kg),ip; format: functional, Mus musculus; procedure, shortened: as §1
# P388 [31] = assay: Antitumor activity against P-388 lymphocytic leukemia in CDF1 hybrid male mice measured as median survival time ( 1.8 mg/kg),ip; format: functional, Mus musculus; procedure, shortened: as §1
# P388 [32] = assay: Antitumor activity against P-388 lymphocytic leukemia in CDF1 hybrid male mice measured as median survival time ( 0.15 mg/kg),ip; format: functional, Mus musculus; procedure, shortened: as §1
# P388 [33] = assay: Antitumor activity against P-388 lymphocytic leukemia in CDF1 hybrid male mice measured as median survival time ( 0.3 mg/kg),ip; format: functional, Mus musculus; procedure, shortened: as §1
# P388 [34] = assay: Antitumor activity against P-388 lymphocytic leukemia in CDF1 hybrid male mice measured as median survival time ( 0.6 mg/kg),ip; format: functional, Mus musculus; procedure, shortened: as §1
# P388 [35] = assay: Antitumor activity against P-388 lymphocytic leukemia in CDF1 hybrid male mice measured as median survival time ( 1.2 mg/kg),ip; format: functional, Mus musculus; procedure, shortened: as §1
compound,measurement,setting,value
"Cc1c2oc3c(C)ccc(C(=O)N[C@@H]4C(=O)N[C@H](C(C)C)C(=O)N5CCC[C@H]5C(=O)N(C)CC(=O)N(C)[C@@H](C(C)C)C(=O)O[C@@H]4C)c3nc-2c(C(=O)N[C@@H]2C(=O)N[C@H](C(C)C)C(=O)N3CCC[C@H]3C(=O)N(C)CC(=O)N(C)[C@@H](C(C)C)C(=O)O[C@@H]2C)c(N)c1=O [DACTINOMYCIN] (I: T[dV]P[Sar][NMeV] / II: T[dV]P[Sar][NMeV]; ester I:1-I:C, II:1-II:C; linker I:N-II:N via Actinocin(9to1))",IC50,Homo sapiens,0.06 µg/mL
same,Cure,P388 [1],0
same,Cure,P388 [2],1
same,Cure,P388 [3],0
same,Cure,P388 [4],0
same,ILS at 0.031 mg/kg,P388 [5],18%
same,ILS at 0.125 mg/kg,P388 [6],136%
same,ILS at 0.25 mg/kg,P388 [7],55%
same,ILS,P388 [8],45%
same,MST,P388 [9],13 days
same,MST,P388 [10],16 days
same,MTD,P388 [11],0.25
same,MTD,P388 [12],0.15
same,MST,P388 [13],9 days
same,MST,P388 [14],26 days
same,MST,P388 [15],17 days
same,MED,P388 [16],0.0625
same,MED,P388 [17],0.05
same,selectivity ratio,[18],4
same,selectivity ratio,[19],3
same,DNA melting temperature shift (ΔTm),[20],7.1 °C
Cc1c2oc3c(C)c(OCC(O)CO)cc(C(=O)N[C@@H]4C(=O)N[C@H](C(C)C)C(=O)N5CCC[C@H]5C(=O)N(C)CC(=O)N(C)[C@@H](C(C)C)C(=O)O[C@@H]4C)c3nc-2c(C(=O)N[C@@H]2C(=O)N[C@H](C(C)C)C(=O)N3CCC[C@H]3C(=O)N(C)CC(=O)N(C)[C@@H](C(C)C)C(=O)O[C@@H]2C)c(N)c1=O (stereo partly specified),IC50,Homo sapiens,0.085 µg/mL
same,Cure,P388 [21],0
same,Cure,P388 [22],2
same,Cure,P388 [23],1
same,Cure,P388 [24],0
same,Cure,P388 [25],0
same,ILS at 1.2 mg/kg,P388 [26],191%
same,ILS at 1.8 mg/kg,P388 [27],36%
same,ILS,P388 [28],45%
same,ILS,P388 [29],82%
same,ILS,P388 [30],136%
same,MTD,P388 [11],1.8
same,MTD,P388 [12],1.4
same,MST,P388 [31],15 days
same,MED,P388 [16],0.15
same,MED,P388 [17],0.125
same,MST,P388 [32],16 days
same,MST,P388 [33],20 days
same,MST,P388 [34],25 days
same,MST,P388 [35],32 days
